# Measurements reported in PubChem BioAssay.
# Activity calls are given as the source filed them.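 How the source made its calls, unless noted: active means visually confirmed hit in the image check and inhibition above 20%; inconclusive means visually confirmed hit but inhibition not above 20%; inactive means no visual hit in the image check.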
# How the values were obtained:
# [1] = inhibitors of TNFa-induced NFkB p65 translocation, primary screen, imaging, HUVEC, MLSMR starter and 10KST1 sets (AID 438;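 active means inhibition above 20% together with a positive visual image hit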;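 further: compound added about 3h40 before a 20 min TNFalpha stimulation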;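 on inhibition: signal is the nuclear over cytoplasmic p65 intensity ratio per well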); settings: HUVEC TNFa-induced p65 nuclear translocation; cell count: measured here: nuclei count (cytotoxicity indicator), at 2.08 µM; inhibition: at 2 µM, stronger effect = higher value, 0% TNFa-plus-vehicle, 100% no-TNFa wells
# [2] = reduction of polyQ htt aggregates in cells – imaging, exon1htt(103Q)mCFP cells, high-content imaging, primary screen (AID 483;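 active means visual image review flags a hit and inhibition of aggregation exceeds 20%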;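 further: compound exposure lasted 3 days before fixation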;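 on nuclei count: percent of the per-plate median nuclei count of sample wells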); settings: exon1htt(103Q)mCFP cell line, aggregate imaging, at 2 µM; inhibition of aggregation: stronger effect = higher value; nuclei count: measured here: cell count, toxicity
# [3] = endothelial E-selectin expression blockers – imaging, HUVEC, immunofluorescence, MLSMR starter and 10KST1 sets, primary screen (AID 487); settings: HUVEC TNFalpha-induced E-selectin immunofluorescence imaging, at 2 µM; inhibition: stronger effect = higher value; nuclei count: measured here: cell number, toxicity;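 on inhibition: signal is fraction of cell area covered by stained E-selectin grains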;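 on nuclei count: 100% = median nuclei count of all wells on the same plate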
# [4] = molecular target: Voltage-gated potassium channel subunit beta-2 (Rattus norvegicus) (UniProt P62483); experiment: inhibitors of rat Kvbeta2 reductase activity – biochemical, NADPH fluorescence, primary screen (AID 622;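 active means fluorescence slope higher than the sample average by over 3 SD, cut at about -0.22 in these data, passing the limit was not always enough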;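 further: slope of raw intensity against log time taken from 70 to 1610 s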); settings: recombinant KvBeta, 4-cyanobenzaldehyde reduction, at 10 µM, stronger effect = higher value
# Sequence of Voltage-gated potassium channel subunit beta-2 (Rattus norvegicus) (P62483 whole entry, looked up): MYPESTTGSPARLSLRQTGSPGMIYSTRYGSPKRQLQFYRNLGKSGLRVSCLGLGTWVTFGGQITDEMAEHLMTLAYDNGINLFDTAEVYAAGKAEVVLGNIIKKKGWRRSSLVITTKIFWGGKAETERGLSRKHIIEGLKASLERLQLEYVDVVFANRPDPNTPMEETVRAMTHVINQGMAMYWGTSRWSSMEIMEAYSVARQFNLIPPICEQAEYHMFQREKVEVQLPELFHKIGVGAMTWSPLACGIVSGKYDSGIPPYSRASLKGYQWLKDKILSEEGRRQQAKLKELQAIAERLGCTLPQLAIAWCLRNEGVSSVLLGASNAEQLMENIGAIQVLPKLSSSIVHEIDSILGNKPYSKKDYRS
# [5] = molecular target: Voltage-gated potassium channel subunit beta-2 (Rattus norvegicus) (UniProt P62483); experiment: enhancers of rat Kvbeta2 NADPH turnover – biochemical, NADPH fluorescence, primary screen (AID 623;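 active means NADPH fluorescence slope more negative than the mean of all samples by about 3 SD, 99.7% confidence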;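 further: fluorescence intensity change per second fitted from 20 to 320 s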); settings: Recombinant KvBeta, NADPH fluorescence decrease slope, 10 min; at 10 µM; stronger effect = lower value
# [6] = molecular target: Alpha-2C adrenergic receptor (Homo sapiens) (UniProt P18825); experiment: compounds altering alpha2C-coupled GIRK flux – cell-based, HEK293 alpha2C/GIRK1/2, thallium flux, primary screen (AID 624;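 active means fluorescence slope after compound addition differing from the mean of all screened samples at 99.7% confidence, in either direction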;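 further: slope of fluorescence ratio to pre-addition baseline per second over 15 to 24 s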); settings: thallium flux BTC fluorescence, at 10 µM, actives lie on both sides
# Sequence of Alpha-2C adrenergic receptor (Homo sapiens) (P18825 whole entry, looked up): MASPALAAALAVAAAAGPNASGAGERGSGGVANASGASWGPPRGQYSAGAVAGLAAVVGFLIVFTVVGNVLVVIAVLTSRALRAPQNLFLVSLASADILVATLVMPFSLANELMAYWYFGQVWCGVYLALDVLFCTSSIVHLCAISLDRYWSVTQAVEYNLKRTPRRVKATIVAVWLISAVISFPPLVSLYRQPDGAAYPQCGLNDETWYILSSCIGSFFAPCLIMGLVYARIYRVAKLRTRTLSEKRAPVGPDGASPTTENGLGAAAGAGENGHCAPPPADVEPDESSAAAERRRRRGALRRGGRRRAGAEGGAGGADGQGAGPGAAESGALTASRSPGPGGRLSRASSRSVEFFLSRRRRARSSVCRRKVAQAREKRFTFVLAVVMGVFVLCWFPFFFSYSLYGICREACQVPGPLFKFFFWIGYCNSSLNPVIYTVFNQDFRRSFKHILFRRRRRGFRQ
# [7] = inhibitors of larval lipid processing in zebrafish, primary screen, whole organism, PED6 fluorescence, gall bladder and intestine (AID 686;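 active means a full or partial loss of lipid-probe fluorescence in the fish gall bladder, intestine or both, judged by eye; inactive means no fluorescence loss, or compound toxic to the fish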;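 further: larvae 5 to 7 days old with five fish per well; signal comes from phospholipase A2 cleavage of quenched PED6 carried via bile; overnight exposure to compound and PED6 before scoring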); settings: Zebrafish larvae PED6 lipid processing, fluorescence scoring; screened at 20 µM (by protocol)
# Summary of the method: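 Test system – live zebrafish larvae aged 5-7 days, whole organism · Buffer or medium – E3 fish medium · Reagent – quenched phospholipase substrate PED6, 100 nM final, ingested by larvae · Doses – 20 µM single dose · Incubation – overnight compound and PED6 incubation · Technique – visual fluorescence microscopy scoring of gall bladder, gut · Read-out basis – visual per-well fluorescence inhibition score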
# [8] = blockers of RIG-like receptor reporter activation – cell-based, Sendai virus stimulus, luciferase, 10K MLSCN set, TLR/RLR signaling modifier project, primary screen (AID 602276;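 active means inhibition at or above 50% at 10 µM; inactive means inhibition below 50%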;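 further: firefly luciferase from ISG56 promoter only with Renilla not read in this screen; 0% = Sendai virus plus DMSO and 100% = medium plus DMSO without virus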); settings: HEK293 RL24 IRF3 luciferase reporter, at 10 µM, stronger effect = higher value
# [9] = TLR3 IRF3 reporter activation blockers – cell-based, poly I:C stimulus, luciferase, 10K MLSCN set, primary screen (AID 602277;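 active means inhibition of the reporter signal at or above 50%; inactive means inhibition below 50%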); settings: HEK293-TLR3 RL24 IRF3 luciferase reporter, at 10 µM, stronger effect = higher value
SMILES,cell count [1],inhibition [1],inhibition of aggregation [2],nuclei count [2],inhibition [3],nuclei count [3],fluorescence slope [4],NADPH fluorescence slope [5],slope [6],outcome [7],inhibition [8],inhibition [9]
CCOC(=O)c1c(-c2ccc(C)o2)csc1NC(=O)CN1CCN(CC)CC1,393,-0.4% (inactive),8.3% (inactive),95.5%,-12.2% (inactive),106%,-0.409 (inactive),-3.8e-05 (inactive),0.0051 (inactive),inactive,11.4% (inactive),22% (inactive)
CCN(CC)C(=O)C1CCN(CC2CC=CCC2)CC1 (centres undefined),377,-8.2% (inactive),12.3% (inactive),110%,-22.3% (inactive),76.6%,-0.361 (inactive),2.7e-06 (inactive),0.00638 (inactive),inactive,-1.94% (inactive),9.42% (inactive)
CCCCN1CN(S(=O)(=O)c2cccs2)c2nc3ccccc3nc21,253,-13% (inactive),0.5% (inactive),83.1%,0.2% (inactive),91.6%,-0.393 (inactive),-5.6e-05 (inactive),0.00634 (inactive),inactive,-4.14% (inactive),-4.36% (inactive)
CCC(C(=O)NC(C)CCc1ccco1)n1nc(C)n2c(cc3occc32)c1=O (centres undefined),488,6% (inactive),-13.2% (inactive),84.5%,-121% (inactive),98.3%,-0.475 (inactive),-2e-05 (inactive),0.00405 (inactive),inactive,2.28% (inactive),2.25% (inactive)
CCCC(=O)Nc1ccc(C(=O)O)cc1NC(=O)CCC,442,-4.3% (inactive),-9.3% (inactive),104%,39.4% (inactive),89.9%,-0.441 (inactive),-5e-05 (inactive),0.00422 (inactive),inactive,12.9% (inactive),15.5% (inactive)
CCc1ccccc1N1C(=O)C2CC(C)=C(C)CC2C1=O (centres undefined),500,5.5% (inactive),18.2% (inactive),92.1%,-355% (inactive),124%,-0.368 (inactive),-5.9e-05 (inactive),0.00511 (inactive),inactive,10.5% (inactive),4.14% (inactive)
COc1ccc2cc(C(c3nnnn3C(C)(C)C)N3CCc4ccccc4C3)c(=O)[nH]c2c1 (centres undefined),311,11.9% (inactive),5.3% (inactive),100%,1% (inactive),94.4%,-0.347 (inactive),-5.8e-05 (inactive),0.00475 (inactive),inactive,24.2% (inactive),44.5% (inactive)
CC(C)c1nc(N2CCN(C(=O)c3ccco3)CC2)c2c3c(sc2n1)CCCC3,748,-9.7% (inactive),-12.3% (inactive),94.5%,-7.6% (inactive),103%,-0.486 (inactive),5.1e-05 (inactive),0.00628 (inactive),–,15.9% (inactive),-5.95% (inactive)
CSc1c(CC(=O)NCCO)n(C)c2ccccc12,575,-14% (inactive),8.4% (inactive),88%,-3.5% (inactive),105%,-0.338 (inactive),1.3e-05 (inactive),0.005 (inactive),inactive,1.14% (inactive),5.52% (inactive)
CCC(=O)Nc1nn(C)c2nc3c(C)cccc3cc12,724,-9% (inactive),27.6% (inactive),87.7%,-53.9% (inactive),102%,-0.281 (inactive),-6.4e-06 (inactive),0.00513 (inactive),inactive,-2.08% (inactive),-4.15% (inactive)
O=S1(=O)CCC(N=Cc2cc(Br)ccc2O)C1 (centres undefined),500,-13.1% (inactive),32.5% (inactive),76.6%,18% (inactive),97.7%,-0.498 (inactive),-4e-05 (inactive),0.0045 (inactive),–,17.3% (inactive),22.5% (inactive)
CC(C)c1ccc(C(O)c2cnc(C(C)C)n2C)cc1 (centres undefined),723,6.9% (inactive),-27.2% (inactive),50.5%,-93.9% (inactive),106%,-0.552 (inactive),-3.1e-05 (inactive),0.00678 (inactive),–,-10.5% (inactive),-5.66% (inactive)
CC(C)Cn1c2c(c(O)c(C(=O)Nc3ncccc3O)c1=O)CCCC2,576,-5.9% (inactive),9.6% (inactive),99.1%,26.1% (inactive),105%,-0.38 (inactive),-6.5e-05 (inactive),0.00432 (inactive),inactive,8.02% (inactive),10.1% (inactive)
COc1ccc(OC)c(N(CC(=O)Nc2cccnc2)S(=O)(=O)c2ccc(OC)c(OC)c2)c1,722,7.9% (inactive),-6.2% (inactive),97%,-37.3% (inactive),94.1%,-0.456 (inactive),-5.3e-05 (inactive),0.00497 (inactive),inactive,18.6% (inactive),21.4% (inactive)
CCC(=O)N1CCN(c2nc(-c3ccccc3)c3c(c2C#N)CCCC3)CC1,501,6.3% (inactive),0.7% (inactive),98.3%,-27.6% (inactive),108%,-0.317 (inactive),-8.2e-07 (inactive),0.00519 (inactive),–,13.4% (inactive),44.4% (inactive)
O=C(COc1ccc(F)cc1)Nc1ccc(-n2cnnn2)cc1,568,1.1% (inactive),34.2% (inactive),90.5%,52.5% (inactive),62.3%,-0.409 (inactive),-0.000109 (inactive),0.00564 (inactive),inactive,8.39% (inactive),1.26% (inactive)
Cc1cc(C(=O)COC(=O)CCc2nc3ccccc3s2)c(C)n1C,170,-10.5% (inactive),14.2% (inactive),108%,-16% (inactive),96%,-0.454 (inactive),-3.3e-05 (inactive),0.00538 (inactive),inactive,16.3% (inactive),7.6% (inactive)
COc1ccc(-c2nsc(SCC(=O)Nc3cc(C)on3)n2)cc1,245,-7% (inactive),14.4% (inactive),84.3%,50.5% (inactive),64.4%,-0.396 (inactive),-2.2e-07 (inactive),0.0058 (inactive),inactive,21.4% (inactive),17.9% (inactive)
O=C(NCCSc1c[nH]c2ccccc12)c1ccco1,686,-2.4% (inactive),-13.1% (inactive),108%,-15.8% (inactive),116%,-0.562 (inactive),-4e-05 (inactive),0.00591 (inactive),–,10.1% (inactive),32.9% (inactive)
O=C(Nc1ccc2oc(Cc3ccc(Cl)cc3)nc2c1)c1cccnc1,396,6.7% (inactive),-0.8% (inactive),93.5%,-15% (inactive),114%,-0.364 (inactive),-2.3e-06 (inactive),0.00427 (inactive),inactive,14.7% (inactive),7.42% (inactive)
COC(=O)c1sccc1NC(=O)c1ccco1,474,-11.9% (inactive),8.2% (inactive),90.7%,19.6% (inactive),89.7%,-0.44 (inactive),-3.5e-05 (inactive),0.00438 (inactive),active; weak signal in gallbladder only,2.56% (inactive),-4.04% (inactive)
COC(=O)c1[nH]c2ccc(C)cc2c1NC(=O)CN1CCCC(C)(C)C1,422,7.3% (inactive),-2.1% (inactive),101%,-330% (inactive),107%,-0.37 (inactive),-2.6e-05 (inactive),0.00452 (inactive),inactive,8.28% (inactive),18% (inactive)
COc1ccccc1OCc1nc2ccccc2[nH]1,391,1.3% (inactive),19.9% (inactive),101%,29.8% (inactive),86.3%,-0.444 (inactive),-7e-05 (inactive),0.0055 (inactive),inactive,-14.3% (inactive),-80.7% (inactive)
Cc1ccc(S(=O)(=O)N2CCN(C(=O)N3CCOCC3)C2c2ccc(N(C)C)cc2)cc1 (centres undefined),377,-0.5% (inactive),0.7% (inactive),98%,-44.5% (inactive),121%,-0.419 (inactive),-5.2e-05 (inactive),0.00452 (inactive),inactive,12.8% (inactive),8.2% (inactive)
Cc1ccc(Nc2nc(N)nc(CN3CCN(Cc4ccc5c(c4)OCO5)CC3)n2)cc1,385,4.6% (inactive),54.3% (active),91.6%,-82.2% (inactive),102%,-0.367 (inactive),-4.6e-05 (inactive),0.00487 (inactive),inactive,1.9% (inactive),7.26% (inactive)
COc1ccc(NC(=O)N2CCC(c3nc(-c4cccs4)no3)CC2)cc1,486,-35.7% (inactive),1.4% (inactive),56.4%,-41.5% (inactive),102%,-0.36 (inactive),-5.2e-05 (inactive),0.00458 (inactive),inactive,-1.92% (inactive),-22% (inactive)
COC(=O)c1ccccc1NC(=O)C12CCC(C)(C(=O)O1)C2(C)C (centres undefined),358,1.7% (inactive),-12.1% (inactive),106%,29.1% (inactive),92.7%,-0.433 (inactive),-4.4e-05 (inactive),0.00406 (inactive),inactive,20.2% (inactive),22.6% (inactive)
